Columns and labels:
CRY1/CRY2 = settings: cited from earlier work
[1] = system: Per2::Luc reporter in Cry1 knockout fibroblasts; assay: Per2::Luc repression assay; format: cell-based, mice; settings: Cry1 knockout cells
Outline: (§1)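 Mouse fibroblasts carrying a Per2::Luc knock-in reporter (wild type, Cry1/Cry2 double, Cry1 or Cry2 knockout) grown 2 days to confluency in 384-well plates, then given test compound dilution series (final 0.7% DMSO). After 2 days, medium replaced with BrightGlo and luminescence read. Change is relative to DMSO control, n = 3–4 biological samples. IC50 from sigmoidal dose–response fit.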

[2] = system: Per2::Luc reporter in Cry2 knockout fibroblasts; assay: Per2::Luc repression assay; format: cell-based, mice; settings: Cry2 knockout cells, compared to wild type
Outline: as §1

In the case of `CS(=O)(=O)N(Cc1ccco1)CC(O)Cn1c2ccccc2c2ccccc21` (stereo not drawn) [KL001], the CRY isoform selectivity (CRY1/CRY2) is listed as “does not display a CRY isoform selectivity” and the “repression of Per2::Luc reporter activity” value (“repression” for short) [1] is listed as “less effective than intact cells”.

For `O=C1NCCN1C[C@H](O)Cn1c2ccc(F)cc2c2cc(F)ccc21` [SHP1703], the CRY isoform selectivity (CRY1/CRY2) is given as “selective for CRY2” and the “repression” value [2] is given as “reduced overall repression”.

For `O=C1NCCN1CC(O)Cn1c2ccc(F)cc2c2cc(F)ccc21` (stereo not drawn) [SHP656], the CRY isoform selectivity (CRY1/CRY2) is given as “selective for CRY2” and the “repression” value [2] is given as “reduced overall repression”.
